# Measured values taken from ChEMBL document CHEMBL6083207, “Design, synthesis and biological evaluation of a novel PSMA-PI3K small molecule drug conjugate” (RSC Med Chem, 2024).
# Columns and labels:
# [1] = system: LNCaP; assay: Antiproliferative activity against PSMA-positive human LNCaP cells incubated for 72 hrs by Cell Titer Glo assay; assay type: functional, cell-based
# How it was run: (§1)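 Cells grown in RPMI 1640 with 10% FBS, seeded at 3 × 10^3 per well and left overnight, then exposed to a range of compound concentrations for 72 h. Viability read by CellTiter-Glo luminescence after 2 min shaking and 10 min at room temperature. IC50 calculated from the curves; mean of n = 3.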
# [2] = biological target: Phosphatidylinositol 4,5-bisphosphate 3-kinase catalytic subunit alpha isoform (Homo sapiens, UniProt P42336); assay: Inhibition of PI3Kalpha (unknown origin)
# Chain of Phosphatidylinositol 4,5-bisphosphate 3-kinase catalytic subunit alpha isoform (P42336 whole entry, canonical isoform): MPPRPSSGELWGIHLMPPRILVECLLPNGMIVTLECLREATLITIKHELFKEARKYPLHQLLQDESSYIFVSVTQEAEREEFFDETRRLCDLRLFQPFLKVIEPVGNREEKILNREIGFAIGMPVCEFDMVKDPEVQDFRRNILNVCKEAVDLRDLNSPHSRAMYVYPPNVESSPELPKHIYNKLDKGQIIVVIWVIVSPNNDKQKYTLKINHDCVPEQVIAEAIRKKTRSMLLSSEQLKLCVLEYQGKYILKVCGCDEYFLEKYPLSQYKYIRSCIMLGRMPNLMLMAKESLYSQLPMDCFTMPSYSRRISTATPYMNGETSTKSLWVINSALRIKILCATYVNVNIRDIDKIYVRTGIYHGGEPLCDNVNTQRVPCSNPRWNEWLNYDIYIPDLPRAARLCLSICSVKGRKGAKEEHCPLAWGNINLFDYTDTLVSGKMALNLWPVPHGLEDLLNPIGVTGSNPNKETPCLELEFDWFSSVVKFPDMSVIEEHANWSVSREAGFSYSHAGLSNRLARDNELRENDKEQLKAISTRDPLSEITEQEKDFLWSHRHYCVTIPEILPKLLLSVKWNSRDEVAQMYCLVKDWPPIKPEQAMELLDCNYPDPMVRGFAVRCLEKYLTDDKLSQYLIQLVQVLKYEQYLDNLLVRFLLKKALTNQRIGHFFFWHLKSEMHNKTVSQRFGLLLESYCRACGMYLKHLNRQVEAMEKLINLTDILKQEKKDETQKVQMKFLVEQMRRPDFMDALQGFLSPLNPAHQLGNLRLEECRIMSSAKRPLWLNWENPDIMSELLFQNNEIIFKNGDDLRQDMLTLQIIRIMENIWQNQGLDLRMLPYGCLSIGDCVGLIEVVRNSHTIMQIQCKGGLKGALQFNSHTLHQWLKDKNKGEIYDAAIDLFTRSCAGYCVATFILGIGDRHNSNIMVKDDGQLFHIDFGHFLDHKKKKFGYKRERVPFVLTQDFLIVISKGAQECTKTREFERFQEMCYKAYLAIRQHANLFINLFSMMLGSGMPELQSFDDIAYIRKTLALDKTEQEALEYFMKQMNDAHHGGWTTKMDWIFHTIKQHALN
# [3] = system: CWR22R; assay: Antiproliferative activity against PSMA-positive human 22Rv1 cells incubated for 72 hrs by Cell Titer Glo assay; assay type: functional, cell-based; details: 22Rv1, 72 h; how it was run: as §1
# [4] = system: PC-3; assay: Antiproliferative activity against PSMA-negative human PC-3 cells incubated for 72 hrs by Cell Titer Glo assay; assay type: functional, cell-based; details: PC-3, 72 h; how it was run: as §1
# [5] = Selectivity ratio of IC50 for PSMA-negative human PC-3 cells to IC50 for PSMA-positive human LNCaP cells; assay type: functional
# How it was run: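 Ratio of PC3 IC50 to LNCaP IC50, both from 72 h CellTiter-Glo viability assays.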
# [6] = system: 22Rv1; assay: Inhibition of PI3K in human 22Rv1 cells assessed as reduction in phosphorylation of AKT at S473 incubated for 3 hrs by Western blot analysis; assay type: cell-based; details: dose <= 10.0 µM
# How it was run: (§2)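 22Rv1 cells treated at the stated concentrations for 3 h and lysed in RIPA buffer with protease and phosphatase inhibitors. 25 μg protein separated by SDS-PAGE and blotted to PVDF. Probed overnight at 4 °C for phospho- and total mTOR, AKT (Ser473) and S6RP, with β-actin as loading control. Detected by ECL chemiluminescence.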
# [7] = system: 22Rv1; assay: Inhibition of PI3K in human 22Rv1 cells assessed as reduction in phosphorylation of mTOR incubated for 3 hrs by Western blot analysis; assay type: cell-based; details: dose <= 10.0 µM; how it was run: as §2
# [8] = system: 22Rv1; assay: Inhibition of PI3K in human 22Rv1 cells assessed as reduction in phosphorylation of S6RP incubated for 3 hrs by Western blot analysis; assay type: cell-based; details: dose <= 10.0 µM; how it was run: as §2
# [9] = system: CWR22R; assay: Induction of cell cycle arrest in human 22Rv1 cells assessed as accumulation at G0/G1 phase incubated for 24 hrs by flow cytometry; assay type: functional, cell-based; details: dose <= 10.0 µM
# How it was run: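 1 × 10^5 22Rv1 cells treated at several concentrations for 24 h, then fixed in ice-cold 70% ethanol. Stained with PI/RNase and analysed by flow cytometry with 488 nm excitation to give the percentage of cells in each cycle phase.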
# [10] = Toxicity in Balb/c athymic nude mouse xenografted with human 22Rv1 cells assessed as drug tolerance at 10 to 20 mg/kg, ip qd measured for 22 days; assay type: organism-based; details: in vivo, 528 h, dose 10-20 mg/kg, time 22 day
# How it was run: (§3)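 Male Balb/c athymic nude mice, 8–10 weeks old. Tumour cells taken from 22Rv1 donor tumours (grown to 1000 mm3) and implanted at 2 × 10^6 per mouse, subcutaneously in the right flank. Randomized at about 100 mm3. Compound given ip once daily in saline with 1% PEG400; vehicle group received the same. Tumour volume (1/2 × L × W2) and body weight measured twice weekly.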
# [11] = system: CWR22R; assay: Antitumor activity against human 22Rv1 cells xenografted in Balb/c athymic nude mouse administered intraperitoneally once daily measured for 22 days; details: dose 10-20 mg/kg, route ip, time 22.0 day; how it was run: as §3
# [12] = system: CWR22R; assay: Antitumor activity against human 22Rv1 cells xenografted in Balb/c athymic nude mouse at 20 mg/kg, ip qd measured for 22 days relative to control; assay type: functional; details: 22Rv1, 528 h, time 22 day, read-out: TGI; how it was run: as §3
# [13] = Toxicity in Balb/c athymic nude mouse xenografted with human 22Rv1 cells assessed as body weight change at 10 to 20 mg/kg, ip qd measured for 22 days; assay type: organism-based; details: in vivo, 528 h, dose 10-20 mg/kg, time 22 day; how it was run: as §3
# [14] = Selectivity ratio of IC50 for PSMA-negative human PC3 cells to IC50 for PSMA-positive human 22Rv1 cells
Compound,IC50 [1],IC50 [2],IC50 [3],IC50 [4],Ratio IC50 [5],inhibition [6],inhibition [7],inhibition [8],Activity [9],Activity [10],Activity [11],inhibition in vivo at 20 mg/kg [12],Activity [13],Ratio IC50 [14]
NCCCC[C@H](NC(=O)N[C@@H](CCC(=O)O)C(=O)O)C(=O)O,> 100000 nM,–,–,–,–,–,–,–,–,–,–,–,–,–
COc1ncc(-c2cc(OCCCC(=O)NC[C@H]3CC[C@@H](C(=O)N[C@@H](Cc4ccc5ccccc5c4)C(=O)NCCCC[C@H](NC(=O)N[C@@H](CCC(=O)O)C(=O)O)C(=O)O)CC3)c3ncnc(C)c3c2)cc1NS(=O)(=O)c1ccc(F)cc1F,1080 nM,0.4 nM,9.68 µM,57.8 µM,54,Dose-dependent-effect,Dose-dependent-effect,Dose-dependent-effect,Dose-dependent-effect,Non-toxic,Dose-dependent-effect,53%,Non-toxic,6
